Laboratory results: ChEMBL document CHEMBL1144042, “Cytotoxic simplified tubulysin analogues” (J Med Chem, 2008)

Assays:
[1] = tested on: 1A9; assay: Cytotoxicity against human 1A9 cells; format: functional, cell-based
[2] = Inhibition of rat brain tubulin polymerization
Method in brief: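 Rat brain tubulin (10 µM) mixed on ice with test compound at 0.5, 1, 2 and 4 µM in 0.8 M sodium glutamate, pH 6.6, with 0.4 mM GTP. Samples then warmed to 33 °C. Polymerization followed over time as optical density at 350 nm. IC50 taken from the concentration series.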

[3] = tested on: HCT-15; assay: Anticancer activity against multidrug-resistant human HCT15 cells; format: functional
[4] = Anticancer activity against multidrug-resistant human KBV1 cells; format: functional, cell-based; conditions: KB-V1

| SMILES | IC50 [1] [nM] | further results |
| --- | --- | --- |
| CN[C@H](C(=O)N[C@H](C(=O)N(C)[C@H](/C=C(\C)C(=O)O)C(C)C)C(C)(C)C)C(C)(C)c1ccccc1 [TALTOBULIN] | 0.03 | IC50 [2]: 1000 nM |
| CCC(C)[C@H](NC(=O)[C@H]1CCCN1C)C(=O)N[C@H](CC(=O)c1nc(C(=O)N[C@@H](Cc2ccccc2)C[C@H](C)C(=O)O)cs1)C(C)C (single isomer, unassigned) | 800 | IC50 [2]: 1000 nM |
| COc1cc([C@@H]2c3cc4c(cc3[C@H](O)[C@H]3COC(=O)[C@H]23)OCO4)cc(OC)c1OC [PODOFILOX] | 3 |  |
| CC[C@@H](C)[C@H](NC(=O)[C@@H]1CCCCN1)C(=O)N[C@H](CC(=O)c1nc(C(=O)N[C@@H](Cc2ccccc2)C[C@H](C)C(=O)O)cs1)C(C)C | 24000 |  |
| CCC(C)[C@H](NC(=O)[C@@H]1CCCN1)C(=O)N[C@H](CC(=O)c1nc(C(=O)N[C@@H](Cc2ccccc2)C[C@H](C)C(=O)O)cs1)C(C)C (single isomer, unassigned) | > 33000 |  |
| CCC(C)[C@H](NC(=O)[C@@H]1CCCCN1C)C(=O)N[C@H](CC(=O)c1nc(C(=O)N[C@@H](Cc2ccccc2)C[C@H](C)C(=O)O)cs1)C(C)C (single isomer, unassigned) | 25000 |  |
| CC[C@@H](C)[C@H](NC(=O)[C@H]1CCCCN1C)C(=O)N(COC(=O)CC(C)C)[C@H](C[C@@H](OC(C)=O)c1nc(C(=O)N[C@@H](Cc2ccc(O)cc2)C[C@H](C)C(=O)O)cs1)C(C)C [TUBULYSIN A] |  | GI50 [3]: 0.12 nM |
| CCC(C)[C@H](NC(=O)[C@H]1CCCCN1C)C(=O)N[C@H](CC(=O)c1nc(C(=O)N[C@@H](Cc2ccccc2)C[C@H](C)C(=O)O)cs1)C(C)C (single isomer, unassigned) | 200 | IC50 [2]: 1800 nM |
| CCC(C)[C@H](NC(=O)[C@H]1CCCN1)C(=O)N[C@H](CC(=O)c1nc(C(=O)N[C@@H](Cc2ccccc2)C[C@H](C)C(=O)O)cs1)C(C)C (single isomer, unassigned) | > 33000 |  |
| CCC(C)[C@H](NC(=O)[C@H]1CCCCN1C)C(=O)N(COC(=O)CC(C)C)[C@H](C[C@@H](OC(C)=O)c1nc(C(=O)N[C@@H](Cc2ccccc2)C[C@H](C)C(=O)O)cs1)C(C)C (single isomer, unassigned) [TUBULYSIN D] |  | IC50 [4]: 0.31 nM |
| CCC(C)[C@H](NC(=O)[C@@H]1CCCN1C)C(=O)N[C@H](CC(=O)c1nc(C(=O)N[C@@H](Cc2ccccc2)C[C@H](C)C(=O)O)cs1)C(C)C (single isomer, unassigned) | 18000 |  |
| CC[C@@H](C)[C@H](NC(=O)[C@H]1CCCCN1)C(=O)N[C@H](CC(=O)c1nc(C(=O)N[C@@H](Cc2ccccc2)C[C@H](C)C(=O)O)cs1)C(C)C | 23000 |  |
